Like-named read-outs stand apart in the source and are kept apart here.
How the values were obtained:
Assay type in all cases: biochemical, Fischer 344 rats
[1] = test system: Complex II dependent oxygen consumption; details: log dose response; no observed differences across brain regions
Outline: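 Brain regions dissected from 16-week male rats; mitochondria purified by differential centrifugation, nitrogen disruption at 1200 psi and Ficoll gradient. Wells got 2.5 or 5 μg protein, were spun 200 × g, and were overlaid with respiration buffer pH 7.2 at 37 °C. […] 5–6 rats/group; two-way ANOVA.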

Mitochondrial Complex I = Mitochondrial Complex I (Rattus norvegicus, UniProt P03889+Q641Y2); assay: Mitochondrial Complex I enzyme activity assay
Mitochondrial Complex I, sequence (Q641Y2 34-463): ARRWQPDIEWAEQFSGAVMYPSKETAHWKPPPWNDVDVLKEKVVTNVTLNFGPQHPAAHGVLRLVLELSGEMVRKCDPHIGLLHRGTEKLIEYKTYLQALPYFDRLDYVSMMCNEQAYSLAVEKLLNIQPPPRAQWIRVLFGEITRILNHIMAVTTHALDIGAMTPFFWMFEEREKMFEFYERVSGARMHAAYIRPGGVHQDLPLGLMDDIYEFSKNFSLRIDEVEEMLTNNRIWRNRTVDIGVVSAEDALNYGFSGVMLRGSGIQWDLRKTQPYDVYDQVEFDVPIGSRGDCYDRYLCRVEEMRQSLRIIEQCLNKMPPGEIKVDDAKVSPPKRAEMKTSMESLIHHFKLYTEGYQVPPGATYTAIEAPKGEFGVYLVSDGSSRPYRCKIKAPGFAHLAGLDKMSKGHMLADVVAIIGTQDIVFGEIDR
Mitochondrial Complex I, sequence (P03889 whole entry): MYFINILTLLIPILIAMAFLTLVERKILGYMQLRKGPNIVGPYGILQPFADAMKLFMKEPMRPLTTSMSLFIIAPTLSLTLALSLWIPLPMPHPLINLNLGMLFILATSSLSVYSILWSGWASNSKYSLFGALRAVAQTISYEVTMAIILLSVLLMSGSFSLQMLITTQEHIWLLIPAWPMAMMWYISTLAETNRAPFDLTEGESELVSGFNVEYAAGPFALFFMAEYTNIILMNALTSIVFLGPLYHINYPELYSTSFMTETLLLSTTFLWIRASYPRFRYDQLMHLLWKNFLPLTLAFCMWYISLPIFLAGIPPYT

[2] = test system: Complex I driven oxygen consumption; details: cortical mitochondria
Outline: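 Cortical mitochondria were isolated by differential centrifugation, nitrogen bomb and Ficoll purification, then seeded on XF24 plates in respiration buffer (mannitol/sucrose/BSA/HEPES/MgCl/KH2PO4, pH 7.2, 37 °C). A modified protocol repeatedly measured O2 consumption in the same well after injecting low rotenone (10 fM, 10 pM, 10 nM; diluted in ethanol). 5–6 rats/group; two-way ANOVA with post hoc tests.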

| Structure (SMILES) | effect on mitochondrial driven oxygen consumption (Complex II) [1] | IC50 (Mitochondrial Complex I) [nM] | effect on mitochondrial oxygen consumption ([2]; 10 pM rotenone, up to 8 min following exposure) | effect on mitochondrial oxygen consumption ([2]; 10 nM rotenone) | effect on mitochondrial oxygen consumption ([2]; 10 fM rotenone) |
| --- | --- | --- | --- | --- | --- |
| O=C(O)CC(=O)O [malonate] | dose dependent decrease |  |  |  |  |
| C=C(C)[C@H]1Cc2c(ccc3c2O[C@@H]2COc4cc(OC)c(OC)cc4[C@@H]2C3=O)O1 [rotenone] |  | 0.163 to 0.238 | did not result in any reduction in oxygen consumption | significant reduction in mitochondrial oxygen consumption immediately following exposure | no reduction in oxygen consumption |

— article PMC3535268 (Journal of neuroscience methods, 2011)
